Publication PMC9305987 (Nature cell biology, 2022)
Like-named read-outs stand apart in the source and are kept apart here. Values belong to the molecule of their own block, whether it stands above or below them.

What was measured:
RAW264.7 cells [1] = assay: qRT-PCR of LPS-induced genes; type: cell-based, mouse
In short: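 Alternatively, cells got LPS for 2 h, then OI for 2 h, or LPS plus dimethyl-α-KG (0.5, 1, 2 mM). mRNA was measured by qRT-PCR with β-actin as housekeeping control. Nfkbiz data are means with S.D. of 3 independent experiments.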

[2] = system: HEK293T cells overexpressing mTET2^CD; assay: Global 5hmC by immunofluorescence in TET2-overexpressing cells; type: cell-based; conditions: for Effect on 5hmC: HEK293T overexpressing mTET2^CD
In short: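 TET2-overexpressing HEK293T cells were treated with OI alone or with rising amounts of dimethyl-α-KG. 5hmC immunofluorescence: Triton X-100 permeabilization, 2 N HCl denaturation for 30 min, Tris pH 8.5 neutralization, BSA block, anti-5hmC overnight at 4°C, fluorescent secondary, DAPI counterstain. Two independent experiments.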

RAW264.7 cells [3] = assay: Genomic 5hmC by IF staining in LPS-treated macrophages; type: cell-based, mouse; conditions: LPS 12 hours then 1 mM for 12 hours
In short: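 RAW264.7 cells (DMEM, 10% FBS) were challenged with LPS for 12 h, then given dimethyl-α-KG (1 mM) for 12 h. Cells were permeabilized with 0.3% Triton X-100 for 15 min, DNA denatured with 2 N HCl for 30 min, and neutralized with 100 mM Tris-HCl pH 8.5. Staining used 3% BSA block, anti-5hmC at 4°C overnight, Alexa Fluor 594 secondary for 1 h, and DAPI, then fluorescence microscopy.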

mTET2^CD = molecular target: T1, mTET2^CD (Mus musculus, UniProt Q4JK59); type: biochemical; conditions: for Inhibition of mTET2^CD activity in presence of excess α-KG: fixed concentration of inhibitor, variable α-KG
T1 sequence (Q4JK59 1042-1912 limits assumed): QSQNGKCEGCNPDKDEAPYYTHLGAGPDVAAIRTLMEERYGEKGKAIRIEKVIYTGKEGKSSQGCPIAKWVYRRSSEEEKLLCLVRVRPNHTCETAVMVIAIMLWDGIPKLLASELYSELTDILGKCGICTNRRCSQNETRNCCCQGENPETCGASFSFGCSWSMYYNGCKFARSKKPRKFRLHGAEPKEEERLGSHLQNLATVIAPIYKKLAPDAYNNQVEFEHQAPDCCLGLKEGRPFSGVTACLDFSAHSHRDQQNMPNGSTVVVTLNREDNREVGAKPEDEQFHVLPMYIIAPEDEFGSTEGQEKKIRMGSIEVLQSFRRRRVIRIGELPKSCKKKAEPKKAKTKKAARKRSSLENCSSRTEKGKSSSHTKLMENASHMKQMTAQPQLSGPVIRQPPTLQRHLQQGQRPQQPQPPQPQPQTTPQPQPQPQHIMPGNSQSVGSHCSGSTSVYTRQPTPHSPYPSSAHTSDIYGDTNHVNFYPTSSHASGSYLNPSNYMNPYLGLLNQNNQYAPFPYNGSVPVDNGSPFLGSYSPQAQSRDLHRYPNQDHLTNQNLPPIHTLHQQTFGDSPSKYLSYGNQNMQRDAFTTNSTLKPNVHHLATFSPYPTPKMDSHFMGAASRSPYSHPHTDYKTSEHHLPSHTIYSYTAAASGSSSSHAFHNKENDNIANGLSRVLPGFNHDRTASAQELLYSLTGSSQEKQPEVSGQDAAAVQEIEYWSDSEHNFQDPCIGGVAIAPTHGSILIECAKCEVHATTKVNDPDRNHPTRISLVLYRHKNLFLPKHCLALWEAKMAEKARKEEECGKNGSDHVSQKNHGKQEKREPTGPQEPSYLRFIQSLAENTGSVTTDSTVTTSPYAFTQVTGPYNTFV

Irg1-KO RAW264.7 cells = assay: SDH inhibition, succinate and 5hmC in LPS-stimulated Irg1-KO macrophages; type: cell-based, mouse; conditions: 3-NPA 1 mM, LPS-stimulated Irg1-KO RAW264.7
[4] = system: RAW264.7 mouse macrophages; assay: Intracellular ITA accumulation by LC-MS/MS; type: cell-based; conditions: RAW264.7, dose-dependent
[5] = molecular target: recombinant human TET2^CD (Homo sapiens, UniProt Q6N021); assay: Saturation transfer difference; type: binding
In short: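 Spectra were run at 25°C, 700 MHz, cryoprobe, carrier on water. A 3-s saturation used a 50-ms EBurp2 pulse (0.75 ppm bandwidth) centred at 0.8 ppm for difference or −40 ppm for reference spectra.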

[6] = system: TET2^CD mutant, i.e. R1896M or S1898F; assay: STD NMR binding to TET2^CD mutants; set-up: species or system human
peritoneal leukocytes = assay: Genomic 5hmC and 5mC in peritoneal leukocytes after i.p. ITA, LC-MS/MS; type: in vivo, mouse; conditions: 50 mg/kg ITA i.p. prior to LPS 25 mg/kg
[7] = system: HEK293T cells overexpressing TET3; assay: Global 5hmC by dot-blot and LC-MS/MS in TET3-overexpressing cells; type: cell-based
In short: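 For dot-blot, genomic DNA was spotted on nitrocellulose, UV-crosslinked for 20 min, blocked in 5% milk, probed with anti-5hmC overnight at 4°C and HRP secondary, then scanned. Global 5hmC was also measured by LC-MS/MS, mean with S.D. of 3 independent experiments.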

[8] = system: bone marrow-derived macrophages (BMDMs); assay: Global 5hmC quantification by LC-MS/MS in BMDMs; type: cell-based, mouse; conditions: 0.5 mM OI or increased concentrations of ITA, 8 hours; for Reduction of global 5hmC: Tet2^+/+ BMDMs; for Effect on global 5hmC: Tet2^−/− BMDMs
LPS-induced sepsis = assay: Mouse model of LPS-induced sepsis; type: in vivo; conditions: Tet2^−/− mice
[9] = system: TET2-overexpressing HEK293T cells; assay: Global histone methylation markers by western blot; type: cell-based
Tet2^+/+ BMDMs = assay: 5hmC mapping by hMeDIP-seq in BMDMs; type: cell-based, mouse; conditions: 0.5 mM OI, 8 hours

Molecule: COC(=O)CCC(=O)C(=O)OC [dimethyl-α-KG]
Nfkbiz mRNA (RAW264.7 cells [1]; LPS-stimulated Tet2-WT but not Tet2-KO cells): further increase
Effect on OI-induced 5hmC reduction ([2]; increasing amount, together with OI): reversed
Effect on 5hmC in LPS-treated cells (RAW264.7 cells [3]): restored 5hmC

IC50 (mTET2^CD; read-out: IC50 toward mTET2^CD catalytic activity, 0.1 mM α-KG, 37°C 30 min): > 5000 µM
Molecule: O=C(O)/C=C/C(=O)O [fumarate]

Molecule: O=C(O)CC[N+](=O)[O-] [3-NPA, 3-nitropropionic acid]
Effect on global 5hmC (Irg1-KO RAW264.7 cells): little effect
Intracellular accumulation of succinate (Irg1-KO RAW264.7 cells): ≤ 1.5 mM

Molecule: C=C(CC(=O)O)C(=O)O [ITA, itaconic acid]
Suppression of LPS-induced chemokine and cytokine genes upon Tet2 deletion (RAW264.7 cells [1]; unmodified ITA 3 mM, Tet2-WT vs Tet2-KO): completely abolished by Tet2 deletion
Time to intracellular accumulation of ITA [4]: < 30 s
Binding to recombinant human TET2^CD (STD NMR) [5]: bound directly
ITA-TET2^CD binding in presence of α-KG (STD NMR) ([5]; competition with α-KG): blocked by α-KG
Binding to TET2^CD mutants R1896M or S1898F (STD NMR) [6]: abolish the binding
5mC in peritoneal leukocytes (peritoneal leukocytes): unaffected
Reduction of 5hmC in peritoneal leukocytes (peritoneal leukocytes; 2 hours post LPS): ≤ 36%
Effect on global 5hmC [7]: decreased global 5hmC
Reduction of global 5hmC [8]: ≤ 95%
Effect on global 5hmC [8]: little effect
IC50 (mTET2^CD): 171 µM
Inhibition of mTET2^CD activity in presence of excess α-KG (mTET2^CD): overcome dose-dependently by excess α-KG
Anti-inflammatory and protective effects (LPS-induced sepsis): not observed

Molecule: CCCCCCCCOC(=O)[C@@H](O)CCC(=O)O [Octyl-L-2HG]
Effect on 5hmC [2]: dose-dependently reduced 5hmC

Molecule: C=C(CC(=O)OCCCCCCCC)C(=O)O [OI, octyl-ITA]
Nfkbiz mRNA expression (RAW264.7 cells [1]; LPS-stimulated Tet2-KO cells): failed to affect
LPS-induced mRNA expression of Nfkbiz, Il-6, Cxcl9/10/11 (RAW264.7 cells [1]; Tet2-WT, LPS 2 hours then OI 2 hours): hindered
Effect on 5hmC [2]: dose-dependently reduced 5hmC
Time to intracellular accumulation of ITA [4]: < 30 s
Effect on global 5hmC [7]: decreased global 5hmC
Effect on global histone methylation [9]: no detectable effect
Reduction of global 5hmC [8]: ≤ 95%
Effect on global 5hmC [8]: little effect
5hmC by hMeDIP-seq (Tet2^+/+ BMDMs): decreased 5hmC at both promoters and intragenic regions

Inhibition of mTET2^CD activity in presence of excess α-KG (mTET2^CD): overcome dose-dependently by excess α-KG
Molecule: O=C(O)CC[C@H](O)C(=O)O [L-2-HG]

Binding to TET2^CD R1896M mutant (STD NMR) ([6]; R1896M mutation, not S1898F): weakens the binding
Molecule: α-ketoglutarate [α-KG]

Binding to recombinant human TET2^CD (STD NMR) [5]: not
Molecule: NC(=O)CC[C@H](N)C(=O)O [glutamine]
